Data from ChEMBL document CHEMBL3739259, “Defining Key Structural Determinants for the Pro-osteogenic Activity of Flavonoids” (J Nat Prod, 2015).
The source made the active and inactive calls. No cut-off for these calls is given here.

How the values were obtained:
[1] = Cytotoxicity against human MSC assessed as cell viability at 1 uM treated for 3 days measured on day 4 by alamar blue assay (reference value: 97 to 100%); details: MSC cells, read-out: Activity
[2] = Cytotoxicity against human MSC assessed as cell viability at 5 uM measured on day 1 by alamar blue assay (reference value: 97 to 101%); details: MSC cells, read-out: Activity
MSC [3] = test: (§1) Induction of osteogenic differentiation in human MSC assessed as increase in ALP activity at 10 uM using p-NPP as substrate after 9 days by colorimetric method relative to control; format: functional
Outline: (§2)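 ALP read on day 9 in passage-3 bone-marrow hMSCs cultured at high density in Os.D medium. Compound (1, 5 or 10 μM, 0.1% v/v DMSO final) was re-applied on days 0, 3 and 6. Colorimetric p-nitrophenyl phosphate method, normalised to time and cell number (pNP/min/20,000 cells). Expressed as % of untreated control; three independent triplicate experiments; one-way ANOVA versus vehicle.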

MSC [4] = test: (§3) Induction of osteogenic differentiation in human MSC assessed as increase in ALP activity at 5 uM using p-NPP as substrate after 9 days by colorimetric method relative to control; format: functional; outline: as §2
[5] = Cytotoxicity against human MSC assessed as cell viability at 10 uM treated for 6 days measured on day 7 by alamar blue assay (reference value: 96 to 101%); details: MSC cells, read-out: Activity
[6] = Cytotoxicity against human MSC assessed as cell viability at 5 uM treated for 3 days measured on day 4 by alamar blue assay (reference value: 97 to 100%); details: MSC cells, read-out: Activity
[7] = Cytotoxicity against human MSC assessed as cell viability at 5 uM treated for 6 days measured on day 7 by alamar blue assay (reference value: 96 to 101%); details: MSC cells, read-out: Activity
MSC [8] = test: Induction of osteogenic differentiation in human MSC assessed as increase in ALP activity at 1 uM using p-NPP as substrate after 9 days by colorimetric method relative to control; format: functional; outline: as §2
[9] = Cytotoxicity against human MSC assessed as cell viability at 1 uM treated for 6 days measured on day 7 by alamar blue assay (reference value: 96 to 101%); details: MSC cells, read-out: Activity
[10] = Cytotoxicity against human MSC assessed as cell viability at 10 uM treated for 3 days measured on day 4 by alamar blue assay (reference value: 97 to 100%); details: MSC cells, read-out: Activity
[11] = Cytotoxicity against human MSC assessed as cell viability at 10 uM measured on day 1 by alamar blue assay (reference value: 97 to 101%); details: MSC cells, read-out: Activity
[12] = Cytotoxicity against human MSC assessed as cell viability at 1 uM measured on day 1 by alamar blue assay (reference value: 97 to 101%); details: MSC cells, read-out: Activity
[13] = Cytotoxicity against human MSC assessed as decrease in cell number at 1 to 10 uM after 9 days by methylene blue staining based microscopy relative to control; details: 216 h
Outline: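 Passage-3 bone-marrow hMSCs, high density in Os.D medium, dosed with 1, 5 or 10 μM compound (0.1% v/v DMSO final) on days 0, 3 and 6 with medium changes. Cell number measured on day 9 by methylene blue proliferation assay. Expressed as % of untreated control; three independent triplicate experiments, mean ± SEM, one-way ANOVA versus vehicle.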

[14] = as §1; format: functional; outline: as §2
[15] = as §3; format: functional; outline: as §2
MSC [16] = test: Induction of osteogenic differentiation in human MSC assessed as increase in ALP activity using p-NPP as substrate after 9 days by colorimetric method; format: functional; outline: as §2
[17] = Decrease in ALP activity in human MSC using p-NPP as substrate at 10 uM after 9 days by colorimetric method relative to control; format: functional
Outline: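 Passage-3 bone-marrow hMSCs from healthy donors, cultured at high density in osteogenic (Os.D) medium; compound given at days 0, 3 and 6 with media change every 3 days, final 0.1% (v/v) DMSO; vehicle, 50 nM calcitriol and untreated controls. Day-9 ALP by para-nitrophenyl phosphate colorimetry, normalised to time and cell number (methylene blue); % of untreated control, 3 independent triplicate experiments ± SEM.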

[18] = Decrease in ALP activity in human MSC using p-NPP as substrate at 5 uM after 9 days by colorimetric method relative to control; format: functional; design: Activity: scale not given: the % may be the effect or the level left; outline: as §2

Structure (SMILES)	viability at 72 h, 1 µM [1]	viability at 1 day, 5 µM [2]	Activity (MSC [3])	Activity (MSC [4])	viability at 144 h, 10 µM [5]	viability at 72 h, 5 µM [6]	viability at 144 h, 5 µM [7]	Activity (MSC [8])	viability at 144 h, 1 µM [9]	viability at 72 h, 10 µM [10]	viability at 1 day, 10 µM [11]	viability at 1 day, 1 µM [12]	Activity [13]	fold change (FC) [14]	fold change (FC) [15]	Activity (MSC [16])	fold change (FC) [17]	fold change (FC) [13]	Activity [14]	Activity [18]
O=C(CCc1ccc(O)cc1)c1c(O)cc(O)cc1O [PHLORETIN]	93%	105%	inactive	inactive	100%	93%	98%	inactive	97%	95%	106%	106%	–	–	–	–	–	–	–	–
COc1ccc(-c2cc(=O)c3c(O)cc(O)cc3o2)cc1O	–	–	inactive	inactive	–	–	–	inactive	–	–	–	–	–	–	–	–	–	–	–	–
COc1ccc(-c2oc3cc(O)cc(O)c3c(=O)c2O)cc1O [TAMARIXETIN]	97%	102%	–	–	93%	97%	96%	inactive	94%	93%	102%	105%	Toxic	1.32	1.52	Dose-dependent effect	–	–	–	–
O=c1c(O)c(-c2ccccc2)oc2cc(O)cc(O)c12 [GALANGIN]	94%	105%	–	–	97%	91%	97%	inactive	99%	91%	104%	105%	–	1.32	1.52	Dose-dependent effect	–	–	–	–
Oc1ccc(/C=C/c2cc(O)cc(O)c2)cc1 [RESVERATROL]	100%	101%	inactive	inactive	97%	100%	97%	inactive	96%	100%	98%	99%	Toxic	–	–	–	–	–	–	–
O=c1cc(-c2ccc(O)cc2)oc2cc(O)cc(O)c12 [APIGENIN]	101%	102%	inactive	inactive	94%	99%	97%	inactive	96%	98%	98%	98%	Toxic	–	–	–	–	–	–	–
O=c1c(O)c(-c2ccc(O)c(O)c2)oc2cc(O)cc(O)c12 [QUERCETIN]	98%	100%	–	–	101%	100%	104%	inactive	103%	101%	89%	101%	Toxic	1.32	1.52	–	–	–	–	–
O=c1cc(-c2ccc(O)c(O)c2)oc2cc(O)cc(O)c12 [LUTEOLIN]	99%	96%	–	–	96%	96%	94%	inactive	97%	94%	93%	100%	Toxic	–	–	–	0.59	–	–	–
COc1cc(-c2oc3cc(O)cc(O)c3c(=O)c2O)ccc1O [ISORHAMNETIN]	93%	107%	–	–	97%	92%	100%	inactive	98%	91%	108%	105%	Toxic	1.32	1.52	–	–	–	–	–
O=C1C[C@@H](c2ccc(O)cc2)Oc2cc(O)cc(O)c21 [NARINGENIN]	101%	105%	–	inactive	103%	104%	102%	inactive	100%	106%	105%	104%	–	1.53	–	–	–	–	–	–
COc1cc([C@@H]2CC(=O)c3c(O)cc(O)cc3O2)ccc1O	–	–	inactive	inactive	–	–	–	inactive	–	–	–	–	–	–	–	–	–	–	–	–
O=C1c2c(O)cc(O)cc2O[C@H](c2ccc(O)c(O)c2)[C@H]1O [(+)-TAXIFOLIN]	92%	101%	inactive	inactive	101%	92%	98%	inactive	98%	92%	102%	103%	–	–	–	–	–	–	–	–
O=c1c(O)c(-c2ccc(O)c(O)c2)oc2cc(O)ccc12 [FISETIN]	96%	98%	–	–	96%	97%	97%	inactive	98%	95%	86%	98%	Toxic	1.32	1.52	–	–	–	–	–
Oc1cc(O)c2c(c1)O[C@H](c1ccc(O)c(O)c1)[C@@H](O)C2 [CIANIDANOL]	94%	104%	inactive	inactive	98%	92%	98%	inactive	97%	93%	104%	105%	–	–	–	–	–	–	–	–
O=c1cc(-c2ccccc2)oc2ccccc12 [FLAVONE]	93%	103%	inactive	inactive	98%	93%	102%	inactive	100%	92%	106%	102%	Toxic	–	–	–	–	–	–	–
Oc1cc(O)c2c(c1)O[C@H](c1ccc(O)c(O)c1)[C@H](O)C2 [(-)-EPICATECHIN]	98%	90%	inactive	inactive	98%	95%	98%	inactive	96%	94%	84%	92%	–	–	–	–	–	0.43	–	–
O=C1C[C@@H](c2ccc(O)c(O)c2)Oc2cc(O)cc(O)c21 [ERIODICTYOL]	103%	98%	–	inactive	101%	102%	102%	inactive	101%	102%	99%	102%	–	–	–	–	–	–	111%	98%
